From PMC11838921 (Journal of agricultural and food chemistry, 2024)

What was measured:
[1] = tested on: antiphenamacril mAb; test: ic-ELISA for sensitivity and specificity of the mAb; assay type: binding, Balb/c mice; settings: for Cross-reactivity: CR = IC50(analyte)/IC50(structural analogue) x 100%; for IC50: ic-ELISA, standards in 10% methanol-PBS
Outline: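 Ic-ELISA with purified mAb (ascites, Protein G column). Phenamacril standards at 0–500 ng/mL (500 to 1.95 in twofold steps) in 10% methanol-PBS; 50 μL standard and 50 μL mAb per well. IC50 taken as sensitivity. Cross-reactivity run with four methoxyacrylate analogues: IC50(analyte)/IC50(analogue) × 100%.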

[2] = tested on: antisera; test: ic-ELISA of antiserum of the immunized mouse; assay type: binding, Balb/c mice; settings: phenamacril at 1 μg/mL, mouse used for fusion (titer 80,000)
[3] = activated sludge; cited from earlier work
[4] = tested on: Au@PDA-mAb probe; test: dual-readout immunochromatographic strip; assay type: binding
Outline: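 Standards and analogues at 0.63–20 ng/mL in PBS with 10% methanol were applied to the strip sample pad (100 μL). Au@PDA-mAb probe sat on the conjugate pad. T line held phenamacril-OVA plus QDs-OVA; C line held anti-mouse IgG. Colour read by eye as T-line red loss against the C line. Fluorescence read as green T-line intensity under UV.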

[5] = tested on: Au@PDA-mAb probe; test: dr-ICGA on wheat flour samples; assay type: binding; settings: n = 5
Outline: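 Phenamacril-free flour (5 g, confirmed by LC-MS/MS) in 10 mL ultrapure water, vortexed 2 min, spiked with standard to 0.0125–0.20 mg/kg; water-only blank at 0 mg/kg. Residue redissolved in 1 mL 10% methanol-PBS, then diluted 10-fold. 100 μL applied to the strip. Read by eye as −, ± or +, with cut-offs <0.05, 0.05–0.1 and >0.1 mg/kg.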

[6] = Jiangxi red soil; cited from earlier work

With COc1c(F)c(F)c(C(=O)NCc2ncc(C(F)(F)F)cc2Cl)c(F)c1F [Fluopimomide] the Cross-reactivity [1] was under 0.35%, the Cross-reactivity ([1]; listed as fluopimomide) was under 0.35% and the IC50 [1] was >5,000 ng/mL.

In the case of CCOC(=O)C(C#N)=C(N)c1ccccc1 [Phenamacril, 2-cyano-3-amino-3-phenylacrylic acetate], the Cross-reactivity [1] is reported as 100%, the IC50 [1] is reported as 17.46 ng/mL and the inhibition rate [2] is reported as “approximately 70.8%”. The degradation [3] was “degrades slowly”, the “reaction on the T line of the dual-readout strip” value ([4]; 20 ng/mL loaded, visual and UV readout) was “strong positive reaction on the T line” and the “limit of detection (cutoff value)” value ([4]; dr-ICGA, colorimetric and fluorescent readout, within 10 min) was 5 ng/mL. For the same molecule, the “dr-ICGA visual result (dilute 10 times)” value ([5]; wheat flour spiked 0.0125 mg/kg) was “−, −, −, −, −,”, the “dr-ICGA visual result (dilute 10 times)” value ([5]; wheat flour spiked 0.025 mg/kg) was “−, ± , −, ± , −,” and the “dr-ICGA visual result (dilute 10 times)” value ([5]; wheat flour spiked 0.05 mg/kg) was “±, ± , ± , ± , ± ,”. The “dr-ICGA visual result (dilute 10 times)” value ([5]; wheat flour spiked 0.1 mg/kg) was “±, + , + , + , + ,”, the “dr-ICGA visual result (dilute 10 times)” value ([5]; wheat flour spiked 0.2 mg/kg) was “+, + , + , + , + ,” and the mobility in soil [6] was “moderately mobile”.

In the case of CO/C=C(/C(=O)OC)c1ccccc1COc1cccc(C(F)(F)F)n1 [Picoxystrobin], the Cross-reactivity [1] is reported as under 0.35%, the Cross-reactivity ([1]; listed as picoxystrobin) is reported as under 0.35% and the IC50 [1] is reported as >5,000 ng/mL.

In the case of COC(=O)N(OC)c1ccccc1COc1ccn(-c2ccc(Cl)cc2)n1 [Pyraclostrobin], the Cross-reactivity [1] is reported as under 0.35%, the Cross-reactivity ([1]; listed as pyraclostrobin) is reported as under 0.35% and the IC50 [1] is reported as >5,000 ng/mL.

For CO/C=C(/C(=O)OC)c1ccccc1Oc1cc(Oc2ccccc2C#N)ncn1 [Azoxystrobin], the Cross-reactivity [1] was under 0.35%, the Cross-reactivity ([1]; listed as azoxystrobin) was under 0.35% and the IC50 [1] was >5,000 ng/mL.
